# Bioassay records as filed in PubChem.
# In the library only some 2.2% were active in any assay of this set; here they are far more common.
# HSP90 refold inh = HSP90 inhibitors, primary screen, cell lysate, luminescence | Rabbit reticulocyte lysate, luciferase refolding luminescence, 3 h | hit rate 0.91% among 290,000 | inhibition, % at 5.6 µM | Heat shock protein HSP 90 (rabbit reticulocyte lysate; luciferase refolding);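 active means inhibition above the screen-wide mean plus 3 SD, computed separately per campaign, cut at about 16% in these data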;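 further: 0% = DMSO wells and 100% = 60 µM geldanamycin wells; inhibitors lower the luminescence because luciferase stays unfolded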
# STAT3 blocker = IL-6 driven STAT3 reporter inhibitors, primary screen, U3A cells, luciferase, luminescence, MLSCN library; IL-6 STAT3-luciferase reporter; host cell line lacks STAT1; hit rate 0.89% among 190,000; inhibition, % at 5.5 µM; AID 862, 2007;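 active means inhibition above the mean inhibition across all screened compounds plus 3 SD, cut at about 44% in these data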;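 further: 0% = DMSO only wells and 100% = 100 µM nifuroxazide control wells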
# FLuc inhib CS = firefly luciferase enzyme inhibitors, primary screen, artefact control for luciferase-based inhibitor screens, biochemical, luminescence, ATPLite; Luciferin 4-monooxygenase (Photinus pyralis), P08659; 10 min; inhibition, % at 10 µM; hit rate 1.5% among 200,000; AID 1006, 2008;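 active means inhibition above about 50% when tested at 10 µM, limit read from the data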
# Target sequence (P08659 whole entry, looked up): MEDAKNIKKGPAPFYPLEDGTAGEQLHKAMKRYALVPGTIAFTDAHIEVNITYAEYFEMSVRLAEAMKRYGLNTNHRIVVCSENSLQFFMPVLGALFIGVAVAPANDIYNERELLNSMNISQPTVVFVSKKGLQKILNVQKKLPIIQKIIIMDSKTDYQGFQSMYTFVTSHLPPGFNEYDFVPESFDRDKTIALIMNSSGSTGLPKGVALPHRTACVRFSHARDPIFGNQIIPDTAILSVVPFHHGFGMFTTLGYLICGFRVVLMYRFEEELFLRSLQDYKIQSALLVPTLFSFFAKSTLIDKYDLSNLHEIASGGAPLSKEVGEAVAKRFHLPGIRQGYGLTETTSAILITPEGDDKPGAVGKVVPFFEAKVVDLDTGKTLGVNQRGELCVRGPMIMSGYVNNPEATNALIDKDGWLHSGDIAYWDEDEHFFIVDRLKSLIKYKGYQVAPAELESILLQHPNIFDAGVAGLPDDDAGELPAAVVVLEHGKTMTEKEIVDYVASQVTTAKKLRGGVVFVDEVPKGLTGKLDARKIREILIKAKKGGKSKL
# PPC-1+TRAIL kill = compounds killing PPC-1 cancer cells with TRAIL present, primary screen, TRAIL potentiator project, ATPLite luminescence, uHTS; PPC-1 cells + TRAIL, ATPLite viability luminescence; cell killing (% activity), % at 4 µM or 5 µM; hit rate 0.41% among 220,000; AID 1443, 2008;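 active means cell killing above 50% in the first pass at 4 µM, then a duplicate retest at 5 µM averaging 50% or more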;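 further: plate controls were cells with TRAIL plus DMSO for no effect and medium-only wells lacking cells for full effect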
# TRAIL sens C8 = viability loss with TRAIL in NB7+C8 cells, primary screen, TRAIL sensitizer project, cell-based, ATPlite luminescence | inhibition (viability loss, TRAIL sensitization), % at 10 µM | hit rate 1% among 360,000 | AID 624354, 2012;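 active means compounds causing at least 50% loss of cell viability in the single-dose screen, relative to plate controls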
# FLuc stim CS = FLuc activators, initial screening, artefact control for FLuc-dependent activation tests, biochemical, ATPlite luminescence. ATPlite luciferase biochemical, 10 min; 0 = ATP-free wells, 1 = DMSO control. activation factor at 10 µM. 200,000 tested, under 10 active. AID 1027, 2008;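 active means luciferase activation factor, scaled between plate controls, of at least 2 with compound at 10 µM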
#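 test system = cell-free luciferase reagent | medium = PBS as buffer for the ATP substrate | dosing = test compounds dosed from 2 mM stocks in 100% DMSO | incubation = 10 min at ambient temperature | detection = luminescence measurement of luciferase light output | benchmarks = low control with PBS replacing ATP, high control enzyme plus ATP without compound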
# Starred values were filed as active, the others as inactive; / = no result shown.
SMILES,HSP90 refold inh,STAT3 blocker,FLuc inhib CS,PPC-1+TRAIL kill,TRAIL sens C8,FLuc stim CS
COc1ccc(CNC(=O)Cn2nc([N+](=O)[O-])cc2C)cc1,0,/,/,/,-9,/
Cc1cc(NC(=O)NC2CCCN2S(=O)(=O)c2ccc(Cl)cc2)no1 (configuration not stated),-4,13,-5,3,3,1
CN(C)C1(CNC(=O)C2CCN(S(=O)(=O)c3ccccc3C(F)(F)F)CC2)CCCCC1,-1,/,/,/,3,/
O=C(O)c1ccc(NCc2nc3ccccc3n2Cc2ccccc2)cc1,4,/,/,15,18,/
CC(=O)Nc1ccc(C(=O)OCC(=O)Nc2c(F)cccc2F)cc1,4,/,/,5,9,/
CSc1ccc(/C=C/C(=O)c2ccc(O)cc2)cc1,1,-6,70*,24,33,0.3
CC(=O)c1ccc(NC(=S)NC(=O)c2c(Cl)c(C)nn2C)cc1,-2,4,-11,-1,0,1.1
Cc1cc(-c2ccc(S(=O)(=O)NCc3ccc(Cl)cc3)cc2)on1,/,/,/,/,-9,/
C/C(=N\OC(=O)c1ccc(F)cc1)c1nccs1,3,5,87*,-5,-10,0.1
O=C(CSc1ccc([N+](=O)[O-])cn1)Nc1ccc2c(c1)OCCO2,-1,12,-5,-4,-4,1.1
Clc1ccc(-c2nc3ccc(Br)cn3c2Cc2ccsc2)cc1,/,/,/,/,12,/
O=C(Nc1ccccc1)NN(C(=O)CCl)c1ccccc1,-2,/,/,/,97*,/
CC(=O)OCCN(C)c1cc(SC(C)C)c2nonc2c1[N+](=O)[O-],2,-16,-3,10,3,1
CCCC(=O)Nc1ccc(-c2csc(N/N=C\c3ccncc3)n2)cc1,0,/,/,15,71*,/
O=C(NC1CCCCC1)C(c1cccnc1)N(C(=O)CCl)c1cccc(Cl)c1 (configuration not stated),6,18,-7,12,98*,1.1
Cc1ccccc1NC(=O)CON=C(N)c1ccccc1,/,/,/,/,-8,/
CN(c1ccccc1)c1ccc(/C=N/N2CCOCC2)cc1,-6,4,70*,17,28,0.3
COc1ccccc1-c1cc2nc(-c3ccccc3)cc(N3CCN(C(=O)c4ccoc4)CC3)n2n1,/,/,/,/,74*,/
CC1=C/C(=C\c2ccc3c(c2)OCO3)C(=O)S1,2,5,51*,9,-13,0.5
COc1ccc(/C(N)=N/OC(=O)c2ccc3ccccc3c2)cc1OC,/,/,/,/,96*,/
N#CCCCC#Cc1ccc2c(c1)COc1c3ccccc3nn1-2,/,/,/,/,77*,/
CCCCN(C)CCC(=O)Nc1ccc(F)c(F)c1,-2,-4,-4,9,-5,1
COc1ccc(/C(N)=N/OC(=O)c2cccs2)cc1OC,-3,-3,24,/,6,0.8
O=c1[nH]c(-c2cccnc2)nc2sc(-c3ccccc3)cc12,5,11,32,20,-4,0.7
COc1cc(C=c2c3ccccc3n3c2cc(-c2ccccc2)[n+]3C)cc(OC)c1OC,/,/,/,/,21,/
SMILES,HSP90 refold inh,STAT3 blocker,FLuc inhib CS,PPC-1+TRAIL kill,TRAIL sens C8,FLuc stim CS
COc1ccc(NC(=O)C2(N(CC(C)C)C(=O)Cn3nnnc3N)CCCCC2)cc1,3,-4,-6,56*,-16,1.1
COc1ccc2c(n1)Sc1nc3ccccc3nc1N2,-4,/,/,19,77*,/
NC(=O)c1sc2nc(-c3cccnc3)ccc2c1N,1,/,/,11,18,/
Cc1ccc[n+](CC(=O)Nc2cc(C(F)(F)F)ccc2Cl)c1,0,8,-9,8,-13,1.1
Cc1ccc(S(=O)(=O)NCc2ccccc2)cc1C(=O)NCCc1ccc(S(N)(=O)=O)cc1,/,/,/,/,19,/
CN(C)c1ccc(C=c2c3ccccc3n3c2cc(-c2ccccc2)[n+]3C)cc1,/,/,/,/,54*,/
NS(=O)(=O)c1ccc(N/N=C/c2cn(-c3ccccc3)nc2-c2ccccc2)c([N+](=O)[O-])c1,-4,6,5,28,54*,1
COC(=O)Cc1ccc(NC(=O)c2ccc(C(C)(C)C)cc2)cc1,13,85*,60*,40,74*,0.4
O=C(N/N=C/c1ccc[nH]1)c1ccc(Cl)cc1,-5,6,57*,25,14,0.4
Cc1ccc(-c2ccc(SCC(=O)Nc3ccc4c(c3)OCCO4)nn2)cc1,-5,-14,57*,39,40,0.4
Cc1ccc(/C(N)=N/OC(=O)c2cccs2)cc1,1,8,74*,39,30,0.3
COc1ccccc1C(=O)Nc1nc(-c2cccs2)c(NC(C)=O)s1,-4,10,50*,49,51*,0.5
COc1ccc(-c2nc(SCC(=O)Nc3cccc(S(N)(=O)=O)c3)n[nH]2)cc1,/,/,/,/,62*,/
O=C(O)c1cccc2c1C(=O)c1ccc(-c3ccc(F)cc3F)cc1S2(=O)=O,/,/,/,/,-15,/
O=C(N/N=C/c1cccc([N+](=O)[O-])c1O)c1cccs1,-3,0,67*,13,42,0.3
COc1cccc(-n2c(=O)n(Cc3ccccc3)c(=O)c3[nH]cnc32)c1,4,/,/,17,17,/
O=C(N/N=C/c1ccc(C(F)(F)F)cc1)c1ccc(O)cc1,-4,14,53*,26,23,0.5
CCC(CC)COC(=O)C1=C(C)NC(=O)NC1c1ccc2c(c1)OCO2 (configuration not stated),-4,/,/,/,-2,/
O=C(C(c1ccccc1)C(O)c1ccccc1)N1CCOCC1 (configuration not stated),/,/,/,/,-8,/
C[n+]1c(/C=C/c2ccc(O)cc2)ccc2ccccc21,5,/,/,/,4,/
CS(=O)(=O)Nc1cccc(NC(=O)C2Cc3c(-c4cccc(F)c4)ccnc3O2)c1 (configuration not stated),/,/,/,/,70*,/
COc1cc2c(cc1OC)C(c1cccs1)N(C(=S)NC(C)C)CC2 (configuration not stated),2,-18,-9,10,9,1.1
CC(C)(C)OC(=O)CNC(=O)c1nc[nH]c1C(=O)N1CCNCC1,/,/,/,/,7,/
Nc1ccn([C@@H]2O[C@H](CNCc3cc(Br)ccc3OCc3ccccc3)[C@@H](O)[C@H]2O)c(=O)n1,/,/,/,/,-6,/
CCOC(=O)N1CCN(C(=S)Nc2ccc3nc(N4CCN(CC)CC4)cc(C)c3c2)CC1,5,1,-3,-24,11,1
COc1ccccc1OCCCC(=O)Nc1ccc([N+](=O)[O-])cc1Br,0,9,-1,-2,-12,1
CCC(C)N(C(=O)Cn1cnc2c1c(=O)n(C)c(=O)n2C)C1CCS(=O)(=O)C1 (configuration not stated),/,/,/,/,9,/
COc1ccc(Cc2nc3ccc(C(=O)N4CCCCC4CO)cc3o2)cc1OC (configuration not stated),/,/,/,/,-4,/
COc1ccc(N=c2scc(-c3ccc(S(=O)(=O)N4CCOCC4)cc3)n2CCCO)cc1,-2,44*,-6,7,/,1.1
CCOC(=O)c1ccc(NC(=O)c2nc[nH]c2C(=O)NCCNC(=O)c2[nH]cnc2C(=O)Nc2ccc(C(=O)OCC)cc2)cc1,/,/,/,/,92*,/
